Results from ChEMBL document CHEMBL1124857, “A radiotracer for mapping cholinergic neurons of the brain” (1990).

What was measured:
Mus musculus [1] = organism: Mus musculus; assay: Percentage dose injected in the whole brain of mouse was determined.; type: functional
In short: (§1)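 Female CD-1 mice (18–27 g; n = 4 or 5 per tracer) were given the tracer by tail-vein injection under ether anesthesia. Doses were 7.2–10.8 μCi of the 125I-labeled tracer or 5.0 μCi of the 3H-labeled tracer. Mice were killed 4 h later. Tissues were excised, weighed, and counted by gamma or liquid-scintillation counting. Values are % injected dose/g, or % dose in whole brain, normalized to a 25 g mouse.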

Mus musculus [2] = assay: Evaluated for the radiotracer concentration in cerebellum of mouse brain, 4 hr after intravenous injection; type: functional, organism-based; in short: as §1
Mus musculus [3] = assay: Evaluated for the radiotracer concentration in cerebral cortex of mouse brain, 4 hr after intravenous injection; type: functional, organism-based; in short: as §1
Mus musculus [4] = assay: Evaluated for the radiotracer concentration in striatum of mouse brain, 4 hr after intravenous injection; type: functional, organism-based; in short: as §1
[5] = tested as the 125I-labelled form

For [3H]OC1CCCCC1N1CCC(c2ccccc2)CC1 (stereo unspecified), the Dose (Mus musculus [1]) was 0.24%.

In the case of OC1Cc2cccc(I)c2CC1N1CCC(c2ccccc2)CC1 (racemic), the Dose/g (Mus musculus [2]; [5]) is reported as 0.2%, the Dose/g (Mus musculus [3]; [5]) is reported as 1.17% and the Dose/g (Mus musculus [4]; [5]) is reported as 3.29%.

In the case of OC1CCCCC1N1CCC(c2ccccc2)CC1 (stereo unspecified), the Dose/g (Mus musculus [2]; tested as the 3H-labelled form) is reported as 0.1%, the Dose/g (Mus musculus [3]; tested as the 3H-labelled form) is reported as 0.42% and the Dose/g (Mus musculus [4]; tested as the 3H-labelled form) is reported as 0.4%.

Work on O[C@H]1Cc2cccc(I)c2C[C@@H]1N1CCC(c2ccccc2)CC1 yielded a Dose/g (Mus musculus [2]; [5]) of 0.06%, a Dose/g (Mus musculus [3]; [5]) of 0.12% and a Dose/g (Mus musculus [4]; [5]) of 0.26%.

O[C@H]1Cc2cccc([125I])c2C[C@@H]1N1CCC(c2ccccc2)CC1 gave a Dose (Mus musculus [1]) of 0.06%.

Compound OC1Cc2cccc([125I])c2CC1N1CCC(c2ccccc2)CC1 (racemic) has a Dose (Mus musculus [1]) of 0.56%.

In the case of O[C@@H]1Cc2cccc(I)c2C[C@H]1N1CCC(c2ccccc2)CC1, the Dose (Mus musculus [1]) is reported as 1.03%, the Dose/g (Mus musculus [2]) is reported as 0.23% and the Dose/g (Mus musculus [3]) is reported as 2.56%. The Dose/g (Mus musculus [4]) was 6.26%.
